From ChEMBL document CHEMBL4308909, “Synthesis, Antioxidant Activity and Cytotoxicity of N-Functionalized Organotellurides” (Bioorg Med Chem, 2019)
≈ marks a conversion by molar mass, not a printed value. Calls of active or inactive are those of the source. The rule behind the calls is not given here.

What was measured:
[1] = Antioxidant activity assessed as ferric ion reducing activity by measuring trolox equivalents after 40 mins by FRAP assay; format: functional
Outline: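 Samples at several concentrations incubated with reagent at 37 °C for 40 min in the dark, absorbance read at 593 nm. Expressed as trolox equivalent antioxidant capacity. Quercetin reference.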

[2] = Antioxidant activity of the compound assessed as DPPH radical scavenging activity after 30 mins by spectrophotometric method; format: functional
Outline: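 Methanolic DPPH (130 μmol L⁻¹ before mixing, 1:1 with sample) mixed with methanolic samples at several concentrations, 30 min at room temperature in the dark, absorbance at 517 nm. Percent scavenging calculated against a methanol-plus-DPPH control. IC50 from linear regression, triplicate. Quercetin reference.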

[3] = Antioxidant activity assessed as ABTS radical scavenging activity after 16 hrs by spectrophotometric analysis; format: functional
Outline: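 ABTS radical cation generated from ABTS (7 mmol L⁻¹) plus potassium persulfate (140 mmol L⁻¹), 16 h at room temperature in the dark, diluted in ethanol to absorbance 0.70 at 734 nm. Sample added at several concentrations, read at 734 nm after 6 min. Trolox calibration curve (20–600 μmol L⁻¹) in ethanol, results in mmol TE g⁻¹. Quercetin reference.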

L929 [4] = assay: Cytotoxicity against mouse L929 cells assessed as reduction in cell viability at 3.9 to 15.6 ug/ml after 24 hrs by neutral red staining-based spectrophotometric analysis; conditions: l929, 24 h
Outline: (§1)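 L929 fibroblasts grown in DMEM with 2 mM L-glutamine, 10% FBS, penicillin/streptomycin, 37 °C, 5% CO₂. Cells seeded at 2.5 × 10⁵ cells ml⁻¹ and treated after 24 h with 1.95–15.625 μg mL⁻¹ for 24 h (DMSO ≤1.5% final). Neutral red (40 μg mL⁻¹) for 3 h, fixed, dye extracted with ethanol/acetic acid, read at 540 nm. Compared with negative control by Tukey's test.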

L929 [5] = assay: Cytotoxicity against mouse L929 cells assessed as reduction in cell viability at 1.9 ug/ml after 24 hrs by neutral red staining-based spectrophotometric analysis; conditions: l929, 24 h; outline: as §1
L929 [6] = assay: Cytotoxicity against mouse L929 cells assessed as reduction in cell viability at 1.9 to 15.6 ug/ml after 24 hrs by neutral red staining-based spectrophotometric analysis; conditions: l929, 24 h; outline: as §1

SMILES | Activity [1] | IC50 [2] [µg/mL] | Activity [3] | Activity (L929 [4]) | Activity (L929 [5]) | Activity (L929 [6])
O=c1c(O)c(-c2ccc(O)c(O)c2)oc2cc(O)cc(O)c12 [QUERCETIN] | Active | 2.54 (≈ 8.4 µM) | Active | – | – | –
CCCC[Se]c1ccc(C(C)NCC(C)C)cc1 (centres undefined) | – | > 100 | – | – | – | –
CCCC[Te]c1ccc(C(C)NCC(C)C)cc1 (centres undefined) | inactive | 12.49 | inactive | Non-Toxic | – | –
CCCC[Te]c1cccc(C(C)N)c1 (centres undefined) | Active | 19.22 | Active | Toxic | Non-Toxic | –
C/C(=N\O)c1ccc([Te]CCCO)cc1 | inactive | 13.06 | – | – | – | Non-Toxic
CCCC[Te]c1ccc(C(C)N)cc1 (centres undefined) | Active | 12.07 | Active | Toxic | Non-Toxic | –
CCCC[Se]c1cccc(C(C)N)c1 (centres undefined) | – | > 100 | – | – | – | –
CCCC[Se]c1ccc(C(C)N)cc1 (centres undefined) | – | > 100 | – | – | – | –
CCCC[Te]c1ccc(C(C)NCc2ccccc2)cc1 (centres undefined) | inactive | 11.41 | inactive | Non-Toxic | – | –
C=CCNC(C)c1ccc([Te]CCCC)cc1 (centres undefined) | – | > 100 | – | – | – | –
CCCCNC(C)c1ccc([Te]CCCC)cc1 (centres undefined) | inactive | 8.63 | inactive | Non-Toxic | – | –
CCCC[Te]c1cccc(/C(C)=N/O)c1 | Active | 5.12 | Active | Toxic | Non-Toxic | –
CCCC[Te]c1ccc(/C(C)=N/O)cc1 | Active | 7.79 | Active | Toxic | Non-Toxic | –
CCCC[Te]c1ccc(/C(C)=N/N)cc1 | – | 5.08 | – | – | – | Non-Toxic
